Experimental data: ChEMBL document CHEMBL1127630, “New dual inhibitors of neutral endopeptidase and angiotensin-converting enzyme: rational design, bioavailability, and pharmacological responses in experimental hypertension” (J Med Chem, 1994)
Blank lines part the entries; values can stand above or below the molecule they belong to.

Assays:
[1] = molecular target: T1, Angiotensin-converting enzyme (Mus musculus) (UniProt P09470); experiment: In vivo inhibition of lung ACE was observed at 120 min after oral administration of the compound; type: functional, organism-based; design: concentration or dose not given beside the values
T1 sequence (whole entry): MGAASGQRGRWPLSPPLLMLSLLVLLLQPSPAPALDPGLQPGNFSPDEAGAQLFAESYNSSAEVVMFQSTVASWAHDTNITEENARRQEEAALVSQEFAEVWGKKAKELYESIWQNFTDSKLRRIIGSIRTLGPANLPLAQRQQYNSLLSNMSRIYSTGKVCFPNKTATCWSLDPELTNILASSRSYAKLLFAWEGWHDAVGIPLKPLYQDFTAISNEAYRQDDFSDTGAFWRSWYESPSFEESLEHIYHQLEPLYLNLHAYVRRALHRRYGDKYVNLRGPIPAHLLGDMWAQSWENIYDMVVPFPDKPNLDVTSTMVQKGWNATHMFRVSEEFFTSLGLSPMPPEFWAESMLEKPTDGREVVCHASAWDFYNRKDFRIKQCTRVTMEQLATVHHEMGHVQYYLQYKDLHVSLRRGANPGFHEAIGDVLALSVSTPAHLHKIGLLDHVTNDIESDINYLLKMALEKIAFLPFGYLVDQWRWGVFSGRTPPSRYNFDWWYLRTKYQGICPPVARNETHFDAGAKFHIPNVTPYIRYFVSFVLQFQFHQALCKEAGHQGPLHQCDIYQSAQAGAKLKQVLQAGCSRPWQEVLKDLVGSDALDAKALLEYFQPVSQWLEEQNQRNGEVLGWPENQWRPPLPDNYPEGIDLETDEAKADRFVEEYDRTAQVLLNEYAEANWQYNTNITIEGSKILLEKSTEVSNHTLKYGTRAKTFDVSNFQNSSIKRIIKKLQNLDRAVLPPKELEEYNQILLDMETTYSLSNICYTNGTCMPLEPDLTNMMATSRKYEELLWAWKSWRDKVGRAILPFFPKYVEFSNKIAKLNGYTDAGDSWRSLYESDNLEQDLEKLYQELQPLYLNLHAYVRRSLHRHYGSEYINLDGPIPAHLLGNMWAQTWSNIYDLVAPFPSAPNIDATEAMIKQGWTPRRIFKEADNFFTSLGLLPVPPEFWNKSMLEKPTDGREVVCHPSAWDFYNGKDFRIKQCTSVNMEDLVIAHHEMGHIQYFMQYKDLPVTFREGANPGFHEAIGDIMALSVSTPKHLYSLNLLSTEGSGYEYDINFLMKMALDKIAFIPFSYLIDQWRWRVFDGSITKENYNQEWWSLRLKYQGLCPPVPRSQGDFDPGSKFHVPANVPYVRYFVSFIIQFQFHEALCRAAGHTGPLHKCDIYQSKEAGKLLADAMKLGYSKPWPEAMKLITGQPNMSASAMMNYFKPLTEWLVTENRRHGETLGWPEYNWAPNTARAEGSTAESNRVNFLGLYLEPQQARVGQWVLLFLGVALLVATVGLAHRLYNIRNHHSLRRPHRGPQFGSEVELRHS

[2] = molecular target: T2, Neprilysin (Mus musculus) (UniProt Q61391); experiment: Inhibition of Neutral Endopeptidase activity was measured by using the displacement of [3H]-HACBOGly from mouse kidney after 1 hr oral administration; design: scale not given: the % may be the effect or the level left
T2 sequence (whole entry): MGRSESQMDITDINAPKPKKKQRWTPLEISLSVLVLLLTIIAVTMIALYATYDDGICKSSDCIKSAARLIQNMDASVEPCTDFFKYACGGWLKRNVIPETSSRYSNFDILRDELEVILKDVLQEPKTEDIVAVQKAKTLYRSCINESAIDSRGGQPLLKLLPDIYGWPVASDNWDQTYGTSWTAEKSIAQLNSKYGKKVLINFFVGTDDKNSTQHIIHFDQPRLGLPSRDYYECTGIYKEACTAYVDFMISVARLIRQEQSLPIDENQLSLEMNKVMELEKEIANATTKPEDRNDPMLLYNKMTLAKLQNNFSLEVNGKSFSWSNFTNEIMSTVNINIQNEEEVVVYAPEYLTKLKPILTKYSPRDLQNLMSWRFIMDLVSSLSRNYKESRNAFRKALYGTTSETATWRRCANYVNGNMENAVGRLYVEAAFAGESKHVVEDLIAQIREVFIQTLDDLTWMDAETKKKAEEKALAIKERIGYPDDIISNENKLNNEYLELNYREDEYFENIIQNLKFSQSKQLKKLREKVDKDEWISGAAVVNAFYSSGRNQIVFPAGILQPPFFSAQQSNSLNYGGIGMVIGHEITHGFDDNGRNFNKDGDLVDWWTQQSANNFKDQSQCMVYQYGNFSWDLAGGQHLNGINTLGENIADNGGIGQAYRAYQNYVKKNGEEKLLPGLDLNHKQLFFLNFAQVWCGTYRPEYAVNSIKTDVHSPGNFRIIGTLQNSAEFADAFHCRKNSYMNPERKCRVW
In short: (§1)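 Mice dosed orally at 2.6 X 10-6 mol/kg in 10% ethanol/10% cremophor/80% water. [3H]HACBOGly (1 uCi) injected iv at intervals after dosing. Kidneys taken 15 min later, homogenized in 50 mM Tris-HCl pH 7.4 at 4 °C and filtered, radioactivity counted. Inhibition expressed as percent displacement versus control. Nonspecific binding defined with coinjected retrothiorphan (10.000 eq).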

[3] = molecular target: T2, Neprilysin (Mus musculus); experiment: Inhibition of Neutral Endopeptidase activity was measured by using the displacement of [3H]HACBOGly from mouse kidney after 4 hr oral administration; design: scale not given: the % may be the effect or the level left; in short: as §1
[4] = molecular target: T1, Angiotensin-converting enzyme (Mus musculus); experiment: In vivo inhibition of lung ACE was observed at 240 min after oral administration of the compound; type: functional, organism-based; design: concentration or dose not given beside the values
Mus musculus = experiment: In vivo inhibition of lung ACE was observed at 60 min after oral administration; type: functional; design: concentration or dose not given beside the values
[5] = molecular target: T2, Neprilysin (Mus musculus); experiment: Inhibition of Neutral Endopeptidase activity was measured by using the displacement of [3H]HACBOGly from mouse kidney after 2 hr oral administration; design: scale not given: the % may be the effect or the level left; in short: as §1
[6] = molecular target: T1, Angiotensin-converting enzyme (Mus musculus); experiment: In vivo inhibition of lung ACE was observed at 30 min after oral administration of the compound; type: organism-based; design: concentration or dose not given beside the values
[7] = molecular target: T3, Angiotensin-converting enzyme (Mus musculus, UniProt P09470); experiment: Inhibitory potency against angiotensin converting enzyme by displacement of [3H]trandolaprilate binding in mouse lung
T3 sequence (P09470 whole entry): T1 sequence (whole entry)

[8] = molecular target: T1, Angiotensin-converting enzyme (Mus musculus); experiment: In vivo inhibition of lung Angiotensin Converting Enzyme (ACE) in mouse at a dose of 2.6*10e-5 mol/kg after 60 min oral administration; type: functional, organism-based
In short: (§2)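 Prescreen in mice: single oral dose of 2.6 X 10-5 mol/kg of prodrug (thioacetyl and benzyl ester protected, tested as stereoisomer mixtures). Inhibition of binding of a tritiated ACE probe to lung measured 20 and 60 min after dosing. Mean ± SEM of three experiments, three mice each.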

[9] = molecular target: T1, Angiotensin-converting enzyme (Mus musculus); experiment: Inhibition of lung Angiotensin Converting Enzyme (ACE) in mouse at a dose of 2.6*10e-5 mol/kg after 20 min oral administration; in short: as §2

SMILES: CC(c1ccc(F)cc1)C(CS)C(=O)NC(Cc1ccc(O)cc1)C(=O)O (centres undefined)
- IC50 [7]: 6.9 nM

SMILES: Cc1ccccc1C(C)C(CS)C(=O)NC(Cc1ccc(O)cc1)C(=O)O (centres undefined)
- IC50 [7]: 210 nM

SMILES: CC(c1ccc(F)c(F)c1)C(CS)C(=O)NC(Cc1ccc(O)cc1)C(=O)O (centres undefined)
- IC50 [7]: 4.5 nM

SMILES: COc1ccc(C(C)C(CSC(C)=O)C(=O)N[C@@H](Cc2ccc(OC(C)=O)cc2)C(=O)OCc2ccccc2)cc1 (some centres undefined)
- inhibition [8]: 33%
- inhibition [9]: 14%

SMILES: C[C@@H](c1ccccc1)[C@@H](CS)C(=O)N[C@@H](Cc1ccccc1)C(=O)O (stereo in doubt; 48a)
- Ki [7]: 26 nM

SMILES: CCC(c1ccccc1)C(CS)C(=O)NC(Cc1ccc(O)cc1)C(=O)O (centres undefined)
- IC50 [7]: 110 nM

SMILES: CC(NC(=O)C(CS)C(C)c1ccc2c(c1)OCO2)C(=O)O (centres undefined)
- IC50 [7]: 9.5 nM

SMILES: C[C@@H](c1ccccc1)[C@@H](CS)C(=O)N[C@@H](Cc1ccccc1)C(=O)O (stereo in doubt; 48c)
- Ki [7]: 1.9 nM

SMILES: CC(c1ccccc1)C(CS)C(=O)NC(COCc1ccccc1)C(=O)O (centres undefined)
- IC50 [7]: 43 nM

SMILES: COc1ccc(C(C)C(CS)C(=O)NC(Cc2ccc(O)cc2)C(=O)O)cc1 (centres undefined)
- IC50 [7]: 3.6 nM

SMILES: CC(c1ccc(N)cc1)C(CS)C(=O)NC(Cc1ccc(O)cc1)C(=O)O (centres undefined)
- IC50 [7]: 12 nM

The next lines start with results.

- Control [1]: 49%
- Control [2]: 70%
- Control [3]: 46%
- Control [4]: 41%
- Control [5]: 55%
- Control [6]: 69%
SMILES: CCC[C@H](NC(=O)C(CSC(=O)c1ccccc1)C(C)c1ccccc1)C(=O)O (some centres undefined)
- Control (Mus musculus): 52%

- Control [1]: 39%
- Control [2]: 100%
- Control [3]: 73%
- Control [4]: 30%
- Control [5]: 97%
- Control [6]: 73%
SMILES: CC[C@H](NC(=O)C(CSC(=O)c1ccccc1)C(C)c1ccccc1)C(=O)O (some centres undefined)
- Control (Mus musculus): 57%

- Control [1]: 18%
- Control [4]: 16%
- Control [6]: 31%
SMILES: CC(=O)SCC(C(=O)N[C@@H](C)C(=O)O)C(C)c1ccccc1 (some centres undefined)
- Control (Mus musculus): 29%

- inhibition [8]: 28%
- inhibition [9]: 25%
SMILES: CC(=O)Oc1ccc(C[C@H](NC(=O)C(CSC(C)=O)C(C)c2ccccc2)C(=O)OCc2ccccc2)cc1 (some centres undefined)

- Ki [7]: 4.5 nM
SMILES: C[C@H](NC(=O)[C@H](CS)[C@@H](C)c1ccccc1)C(=O)O (stereo in doubt; 44c)

- Control [1]: 36%
- Control [4]: 35%
- Control [6]: 40%
SMILES: CC(c1ccccc1)C(CSC(=O)C12CC3CC(CC(C3)C1)C2)C(=O)N[C@@H](C)C(=O)O (some centres undefined)
- Control (Mus musculus): 39%

- inhibition [8]: 22%
- inhibition [9]: 35%
SMILES: CC(=O)SCC(C(=O)N[C@@H](C)C(=O)OCc1ccccc1)C(C)c1ccc(F)c(F)c1 (some centres undefined)

- IC50 [7]: 32 nM
SMILES: CC(c1ccccc1)C(CS)C(=O)NCC(=O)O (centres undefined)

- inhibition [8]: 41%
- inhibition [9]: 34%
SMILES: CCCC[C@H](NC(=O)C(CSC(C)=O)C(C)c1ccccc1)C(=O)OCc1ccccc1 (some centres undefined)

- Ki [7]: 10 nM
SMILES: C[C@H](c1ccccc1)[C@@H](CS)C(=O)N[C@@H](Cc1ccccc1)C(=O)O

- IC50 [7]: 10 nM
SMILES: CC(NC(=O)C(CS)C(C)c1ccc(F)cc1)C(=O)O (centres undefined)
